Assay results reported in ChEMBL document CHEMBL1133045, “Enhancing the aqueous solubility of d4T-based phosphoramidate prodrugs” (Bioorg Med Chem Lett, 2000).

Legend:
[1] = Partition coefficient (logP); type: physicochemical; conditions: octanol/water
Summary of the method: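 LogP measured as the 1-octanol/water partition coefficient.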

CCRF-CEM [2] = test: Compound was evaluated for the cytotoxicity against CEM cell proliferation by 50%; type: functional; conditions: Homo sapiens
CCRF-CEM [3] = test: Concentration required to protect CEM/TK- cells against cytopathicity of HIV-2 by 50%; type: functional, cell-based; conditions: Homo sapiens
CCRF-CEM [4] = test: Concentration required to protect CEM cells against cytopathicity of HIV-1 by 50%; type: functional, cell-based; conditions: Homo sapiens
CCRF-CEM [5] = test: Concentration required to protect CEM cells against cytopathicity of HIV-2 by 50%; type: functional, cell-based; conditions: Homo sapiens

Structure (SMILES)	logP [1]	EC50 (CCRF-CEM [3])	EC50 (CCRF-CEM [4])	EC50 (CCRF-CEM [5])	CC50 (CCRF-CEM [2])
COC(=O)C(C)NP(=O)(OC[C@@H]1C=C[C@H](n2cc(C)c(=O)[nH]c2=O)O1)Oc1ccccc1 (stereo partly specified)	1.04				33000 nM
COC(=O)C(C)NP(=O)(OCC1C=CC(n2cc(C)c(=O)[nH]c2=O)O1)Oc1ccc(CC(NC(=O)OC(C)(C)C)C(=O)OC)cc1 (stereo unspecified)	1.07	800 nM	650 nM	700 nM	217000 nM
COCCOCCOc1ccc(OP(=O)(NC(C)C(=O)OC)OCC2C=CC(n3cc(C)c(=O)[nH]c3=O)O2)cc1 (stereo unspecified)	0.86	1200 nM	550 nM	1000 nM	47000 nM
COCCOCCOCCOc1ccc(OP(=O)(NC(C)C(=O)OC)OCC2C=CC(n3cc(C)c(=O)[nH]c3=O)O2)cc1 (stereo unspecified)	0.86	1350 nM	750 nM	1300 nM	114000 nM

Continued by falling EC50 (CCRF-CEM [3]), values first:

logP [1]	EC50 (CCRF-CEM [3])	EC50 (CCRF-CEM [4])	EC50 (CCRF-CEM [5])	Structure (SMILES)	CC50 (CCRF-CEM [2])
0.09	5000 nM	4000 nM	10000 nM	COC(=O)C(N)Cc1ccc(OP(=O)(NC(C)C(=O)OC)OCC2C=CC(n3cc(C)c(=O)[nH]c3=O)O2)cc1 (stereo unspecified)	
1.1	400 nM	200 nM	250 nM	CCOCCOc1ccc(OP(=O)(NC(C)C(=O)OC)OCC2C=CC(n3cc(C)c(=O)[nH]c3=O)O2)cc1 (stereo unspecified)	64000 nM
0.86	340 nM	90 nM	600 nM	COCCOc1ccc(OP(=O)(NC(C)C(=O)OC)OCC2C=CC(n3cc(C)c(=O)[nH]c3=O)O2)cc1 (stereo unspecified)	35000 nM
1.09	47 nM	57 nM	53 nM	COC(=O)C(C)NP(=O)(OC[C@@H]1C=C[C@H](n2cc(C)c(=O)[nH]c2=O)O1)Oc1ccc(OC)cc1 (stereo partly specified)	> 100000 nM
